Reference: ChEMBL document CHEMBL1124562, “(3-Amino-2-oxoalkyl)phosphonic acids and their analogues as novel inhibitors of D-alanine:D-alanine ligase” (J Med Chem, 1989)
pIC50, pKi: −log10 of the molar value. Values belong to the compound of their own block, whether it stands above or below them.

Legend:
Enterococcus faecalis [1] = assay: Percent inhibition of D-Alanine-D-Alanine Ligase at 10e-3 M of the compound
How it was run: (§1)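 Enzyme was a 50% ammonium sulphate fraction from sonicated Streptococcus faecalis ATCC 8043 extract (0.38 units/mg). Inhibitor was preincubated 40 min at room temperature with enzyme, 0.008 M MgCl2, 0.01 M KCl and 0.05 M Tris-Cl pH 7.9. Then 0.005 M ATP and 0.005 M (14C-1)-D-alanine were added and the mix held 30 min at 37 °C. Radiolabelled product was resolved by silica TLC and integrated.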

[2] = Inhibition of DAla-DAla Ligase by the compound; design: species or system Enterococcus faecalis; how it was run: as §1
Enterococcus faecalis [3] = assay: Percent inhibition of DAla-DAla Ligase at 10e -3 M of the compound; how it was run: as §1
Enterococcus faecalis [4] = assay: Percent inhibition of DAla-DAla Ligase at 10e-3 M of the compound; how it was run: as §1
[5] = Inhibition of D-Alanine-D-Alanine Ligase Ligase by the compound; design: species or system Enterococcus faecalis; how it was run: as §1
[6] = Inhibition of DAla-DAla Ligase at 10e -3 M of the compound; design: species or system Enterococcus faecalis; how it was run: as §1

SMILES: C[C@H](N)C(=O)CP(=O)(O)O
inhibition (Enterococcus faecalis [1]): 14%

SMILES: C[C@@H](N)C(=O)NP(=O)(O)O
pKi [2]: 4.30
inhibition (Enterococcus faecalis [3]): 85%

pKi [2]: 3.60
SMILES: N[C@@H]1CONC1=O [CYCLOSERINE]

SMILES: C[C@@H](N)C(=O)CP(=O)(O)O
inhibition (Enterococcus faecalis [4]): 71%
pKi [2]: 3.29

inhibition (Enterococcus faecalis [3]): 24%
SMILES: C[C@@H](N)/C=C/P(=O)(O)O

inhibition (Enterococcus faecalis [1]): 25%
SMILES: C[C@@H](N)C(O)CP(=O)(O)O (some centres undefined)

inhibition (Enterococcus faecalis [1]): 32%
SMILES: C[C@@H](N)C(O)C(O)P(=O)(O)O (some centres undefined)

SMILES: NC(CCC(=O)CP(=O)(O)O)C(=O)O (centres undefined)
pKi [5]: 3.30

inhibition (Enterococcus faecalis [1]): 26%
SMILES: CC[C@@H](N)C(=O)CP(=O)(O)O

SMILES: C[C@@H](N)P(=O)(O)O
pIC50 [6]: 3.03

inhibition (Enterococcus faecalis [1]): 18%
SMILES: CC(C(=O)[C@@H](C)N)P(=O)(O)O (some centres undefined)

inhibition (Enterococcus faecalis [1]): 10%
SMILES: C[C@@H](N)C(=O)CCP(=O)(O)O
